Legend:
[1] = target: Cytochrome P450 3A4 (Homo sapiens, UniProt P08684); test: Inhibition of CYP3A4 in human liver microsomes by LC-MS/MS analysis; type: ADME, Microsome
Method in brief: (§1)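 Human liver microsomes incubated with isoform-specific substrates and compound, typically 0.1–25 μM. Metabolite formation read by LC-MS/MS, […]. IC50 calculated from the decrease in metabolite formation relative to vehicle control.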

[2] = Half life in mouse liver microsomes at 3 uM by LC-MS/MS analysis; type: ADME, Microsome
Method in brief: (§2)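 Human or mouse liver microsomes (0.5 mg/mL) incubated with 3 μM compound at 37 °C. Reaction started with NADPH and stopped with methanol containing internal standard. Loss of compound followed over 45 min by LC-MS/MS. Peak area ratio to internal standard plotted against time and the slope of the line taken.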

[3] = target: Sodium-dependent dopamine transporter (Homo sapiens, UniProt Q01959); test: Inhibition of dopamine reuptake at DAT expressed in CHO-K1 cells; type: cell-based
Chain of Sodium-dependent dopamine transporter (Q01959 whole entry): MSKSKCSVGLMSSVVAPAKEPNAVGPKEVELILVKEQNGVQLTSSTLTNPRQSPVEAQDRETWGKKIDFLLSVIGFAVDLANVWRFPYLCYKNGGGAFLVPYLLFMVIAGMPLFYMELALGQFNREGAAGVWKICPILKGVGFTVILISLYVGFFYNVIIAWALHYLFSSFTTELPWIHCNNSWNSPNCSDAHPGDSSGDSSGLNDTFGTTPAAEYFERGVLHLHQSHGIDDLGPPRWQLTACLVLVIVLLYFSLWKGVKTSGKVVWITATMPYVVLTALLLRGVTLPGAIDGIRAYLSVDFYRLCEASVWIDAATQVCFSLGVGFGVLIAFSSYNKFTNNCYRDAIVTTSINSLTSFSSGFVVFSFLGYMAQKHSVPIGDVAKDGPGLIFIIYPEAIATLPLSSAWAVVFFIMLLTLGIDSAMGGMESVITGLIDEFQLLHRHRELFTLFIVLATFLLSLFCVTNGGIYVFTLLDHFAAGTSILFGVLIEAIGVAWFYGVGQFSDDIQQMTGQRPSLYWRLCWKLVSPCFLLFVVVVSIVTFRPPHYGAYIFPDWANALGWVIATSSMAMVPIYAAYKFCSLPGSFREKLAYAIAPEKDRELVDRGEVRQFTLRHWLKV

[4] = target: Cytochrome P450 2C9 (Homo sapiens, UniProt P11712); test: Inhibition of CYP2C9 in human liver microsomes by LC-MS/MS analysis; type: ADME, Microsome; method in brief: as §1
Chain of Cytochrome P450 2C9 (P11712 whole entry): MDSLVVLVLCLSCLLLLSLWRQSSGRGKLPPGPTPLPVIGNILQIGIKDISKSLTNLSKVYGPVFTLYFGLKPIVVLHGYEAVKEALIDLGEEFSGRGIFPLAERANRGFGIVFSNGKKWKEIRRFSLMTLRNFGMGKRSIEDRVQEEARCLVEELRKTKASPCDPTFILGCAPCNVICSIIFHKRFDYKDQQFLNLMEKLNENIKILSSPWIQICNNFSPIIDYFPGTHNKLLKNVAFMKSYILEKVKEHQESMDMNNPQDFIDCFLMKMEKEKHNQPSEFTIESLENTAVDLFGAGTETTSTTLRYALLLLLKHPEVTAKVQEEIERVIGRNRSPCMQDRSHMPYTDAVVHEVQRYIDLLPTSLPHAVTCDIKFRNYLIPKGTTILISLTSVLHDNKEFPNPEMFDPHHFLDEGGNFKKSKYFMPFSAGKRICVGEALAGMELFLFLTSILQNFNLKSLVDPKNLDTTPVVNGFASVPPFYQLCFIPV

[5] = target: Voltage-gated inwardly rectifying potassium channel KCNH2 (Homo sapiens, UniProt Q12809); test: Inhibition of human ERG expressed in CHO cells by high throughput single cell planar patch clamp method; type: cell-based
Chain of Voltage-gated inwardly rectifying potassium channel KCNH2 (Q12809 whole entry): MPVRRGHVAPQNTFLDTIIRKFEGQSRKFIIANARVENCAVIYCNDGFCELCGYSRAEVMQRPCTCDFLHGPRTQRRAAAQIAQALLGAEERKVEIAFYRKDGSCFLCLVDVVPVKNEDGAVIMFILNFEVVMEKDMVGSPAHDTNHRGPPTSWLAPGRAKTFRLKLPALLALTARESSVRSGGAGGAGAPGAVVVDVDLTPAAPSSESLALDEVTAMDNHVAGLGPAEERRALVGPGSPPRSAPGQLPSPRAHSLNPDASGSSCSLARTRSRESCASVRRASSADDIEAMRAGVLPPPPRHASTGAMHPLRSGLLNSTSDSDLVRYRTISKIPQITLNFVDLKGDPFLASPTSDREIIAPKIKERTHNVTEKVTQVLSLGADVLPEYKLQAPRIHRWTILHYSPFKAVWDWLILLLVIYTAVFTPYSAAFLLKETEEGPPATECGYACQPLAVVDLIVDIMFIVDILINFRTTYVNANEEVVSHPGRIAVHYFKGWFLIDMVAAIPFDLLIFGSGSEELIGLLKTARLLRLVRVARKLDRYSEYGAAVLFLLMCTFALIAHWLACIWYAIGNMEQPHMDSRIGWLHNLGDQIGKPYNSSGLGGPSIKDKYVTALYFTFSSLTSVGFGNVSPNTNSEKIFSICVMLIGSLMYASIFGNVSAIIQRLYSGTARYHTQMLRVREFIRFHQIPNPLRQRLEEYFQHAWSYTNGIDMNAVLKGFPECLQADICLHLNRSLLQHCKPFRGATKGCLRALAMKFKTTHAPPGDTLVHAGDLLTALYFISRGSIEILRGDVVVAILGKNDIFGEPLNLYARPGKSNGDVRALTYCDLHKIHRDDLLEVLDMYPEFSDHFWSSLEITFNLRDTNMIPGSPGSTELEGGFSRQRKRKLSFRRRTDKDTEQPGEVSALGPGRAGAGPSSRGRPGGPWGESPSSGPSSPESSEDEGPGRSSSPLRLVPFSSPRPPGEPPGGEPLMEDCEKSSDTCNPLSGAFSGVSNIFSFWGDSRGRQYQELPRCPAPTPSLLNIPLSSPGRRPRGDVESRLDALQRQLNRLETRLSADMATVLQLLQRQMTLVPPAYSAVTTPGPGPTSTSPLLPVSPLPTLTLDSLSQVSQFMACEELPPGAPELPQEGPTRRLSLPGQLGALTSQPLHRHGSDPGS

[6] = target: T1, CYP1A (Homo sapiens, UniProt P04798+P05177); test: Inhibition of CYP1A in human liver microsomes by LC-MS/MS analysis; type: ADME, Microsome; method in brief: as §1
T1 sequence (P04798 whole entry): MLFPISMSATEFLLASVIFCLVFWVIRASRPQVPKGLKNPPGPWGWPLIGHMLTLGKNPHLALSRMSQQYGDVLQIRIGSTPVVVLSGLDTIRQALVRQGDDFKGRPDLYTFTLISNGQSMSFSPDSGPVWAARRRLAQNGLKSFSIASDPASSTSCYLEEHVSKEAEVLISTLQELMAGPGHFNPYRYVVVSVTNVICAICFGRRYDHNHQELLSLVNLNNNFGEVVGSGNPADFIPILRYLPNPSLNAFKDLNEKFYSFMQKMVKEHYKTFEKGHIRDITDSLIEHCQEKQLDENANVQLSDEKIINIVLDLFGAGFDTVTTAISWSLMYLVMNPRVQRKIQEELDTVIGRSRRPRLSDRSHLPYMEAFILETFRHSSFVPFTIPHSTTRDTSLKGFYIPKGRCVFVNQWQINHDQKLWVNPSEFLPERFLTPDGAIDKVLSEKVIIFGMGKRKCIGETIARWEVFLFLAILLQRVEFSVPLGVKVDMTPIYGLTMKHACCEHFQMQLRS
T1 sequence (P05177 whole entry): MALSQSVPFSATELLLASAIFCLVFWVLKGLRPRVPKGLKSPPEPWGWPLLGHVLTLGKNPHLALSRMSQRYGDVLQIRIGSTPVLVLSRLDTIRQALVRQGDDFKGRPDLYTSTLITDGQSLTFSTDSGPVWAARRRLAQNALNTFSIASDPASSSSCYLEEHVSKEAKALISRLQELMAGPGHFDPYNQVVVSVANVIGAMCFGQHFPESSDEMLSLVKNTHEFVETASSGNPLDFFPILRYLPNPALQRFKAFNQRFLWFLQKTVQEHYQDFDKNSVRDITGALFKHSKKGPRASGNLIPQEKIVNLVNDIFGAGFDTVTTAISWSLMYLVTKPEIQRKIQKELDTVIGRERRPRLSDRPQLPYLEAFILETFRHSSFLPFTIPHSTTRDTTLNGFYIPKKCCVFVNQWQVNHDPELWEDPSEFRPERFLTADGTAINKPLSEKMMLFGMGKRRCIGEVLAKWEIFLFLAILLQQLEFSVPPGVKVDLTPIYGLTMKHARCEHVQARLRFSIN

[7] = target: Cytochrome P450 2D6 (Homo sapiens, UniProt P10635); test: Inhibition of CYP2D6 in human liver microsomes by LC-MS/MS analysis; type: ADME, Microsome; method in brief: as §1
Chain of Cytochrome P450 2D6 (P10635 whole entry): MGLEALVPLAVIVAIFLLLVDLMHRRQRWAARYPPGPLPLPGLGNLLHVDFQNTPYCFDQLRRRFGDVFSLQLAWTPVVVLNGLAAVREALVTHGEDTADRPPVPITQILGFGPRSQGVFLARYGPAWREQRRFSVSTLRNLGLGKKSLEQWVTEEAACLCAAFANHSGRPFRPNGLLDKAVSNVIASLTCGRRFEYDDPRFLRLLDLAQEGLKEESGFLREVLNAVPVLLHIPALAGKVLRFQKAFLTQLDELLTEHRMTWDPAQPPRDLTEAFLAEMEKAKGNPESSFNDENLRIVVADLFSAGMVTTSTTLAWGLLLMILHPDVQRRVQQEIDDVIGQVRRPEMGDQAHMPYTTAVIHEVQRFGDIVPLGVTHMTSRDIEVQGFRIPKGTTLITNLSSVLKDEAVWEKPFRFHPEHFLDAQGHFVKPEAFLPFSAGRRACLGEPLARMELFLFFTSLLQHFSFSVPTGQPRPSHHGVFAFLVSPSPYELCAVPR

[8] = Half life in human liver microsomes at 3 uM by LC-MS/MS analysis; type: ADME, Microsome; method in brief: as §2
[9] = target: Sodium-dependent noradrenaline transporter (Homo sapiens, UniProt P23975); test: Inhibition of norepinephrine reuptake at NET expressed in MDCK cells; type: cell-based
Chain of Sodium-dependent noradrenaline transporter (P23975 whole entry): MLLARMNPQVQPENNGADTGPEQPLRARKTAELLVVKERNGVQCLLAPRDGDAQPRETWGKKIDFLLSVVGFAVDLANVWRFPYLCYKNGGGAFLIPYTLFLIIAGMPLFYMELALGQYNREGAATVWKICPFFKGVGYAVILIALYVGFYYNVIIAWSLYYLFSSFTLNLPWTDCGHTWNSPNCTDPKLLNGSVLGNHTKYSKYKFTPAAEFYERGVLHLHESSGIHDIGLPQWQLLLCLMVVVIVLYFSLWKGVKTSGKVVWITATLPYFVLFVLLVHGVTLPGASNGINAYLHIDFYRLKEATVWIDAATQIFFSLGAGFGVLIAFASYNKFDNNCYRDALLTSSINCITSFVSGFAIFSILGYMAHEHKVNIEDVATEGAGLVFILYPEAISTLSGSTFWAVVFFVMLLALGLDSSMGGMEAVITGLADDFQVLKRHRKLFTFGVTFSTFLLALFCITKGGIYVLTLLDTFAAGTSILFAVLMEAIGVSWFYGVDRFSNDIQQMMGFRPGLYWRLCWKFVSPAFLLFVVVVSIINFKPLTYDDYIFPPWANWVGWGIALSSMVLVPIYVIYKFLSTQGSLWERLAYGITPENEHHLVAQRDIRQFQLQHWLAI

[10] = target: Sodium-dependent serotonin transporter (Homo sapiens, UniProt P31645); test: Inhibition of serotonin reuptake at SERT expressed in HEK293 cells; type: cell-based
Chain of Sodium-dependent serotonin transporter (P31645 whole entry): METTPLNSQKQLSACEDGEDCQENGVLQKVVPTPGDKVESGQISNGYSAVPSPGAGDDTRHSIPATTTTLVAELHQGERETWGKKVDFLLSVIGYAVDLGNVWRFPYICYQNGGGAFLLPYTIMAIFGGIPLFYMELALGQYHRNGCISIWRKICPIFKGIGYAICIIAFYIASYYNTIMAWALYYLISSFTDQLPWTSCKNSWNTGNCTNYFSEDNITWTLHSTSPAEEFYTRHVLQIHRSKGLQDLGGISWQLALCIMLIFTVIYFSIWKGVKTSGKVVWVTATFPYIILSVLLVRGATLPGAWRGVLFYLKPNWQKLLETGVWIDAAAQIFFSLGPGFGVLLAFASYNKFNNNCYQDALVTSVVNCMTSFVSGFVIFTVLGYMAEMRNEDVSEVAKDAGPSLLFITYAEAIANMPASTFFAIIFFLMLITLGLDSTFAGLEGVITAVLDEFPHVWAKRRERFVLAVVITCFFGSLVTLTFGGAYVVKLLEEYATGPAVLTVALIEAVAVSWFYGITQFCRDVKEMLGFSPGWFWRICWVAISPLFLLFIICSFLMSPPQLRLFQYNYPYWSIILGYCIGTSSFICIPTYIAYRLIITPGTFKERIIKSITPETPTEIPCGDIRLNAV

[11] = target: Cytochrome P450 2C19 (Homo sapiens, UniProt P33261); test: Inhibition of CYP2C19 in human liver microsomes by LC-MS/MS analysis; type: ADME, Microsome; method in brief: as §1
Chain of Cytochrome P450 2C19 (P33261 whole entry): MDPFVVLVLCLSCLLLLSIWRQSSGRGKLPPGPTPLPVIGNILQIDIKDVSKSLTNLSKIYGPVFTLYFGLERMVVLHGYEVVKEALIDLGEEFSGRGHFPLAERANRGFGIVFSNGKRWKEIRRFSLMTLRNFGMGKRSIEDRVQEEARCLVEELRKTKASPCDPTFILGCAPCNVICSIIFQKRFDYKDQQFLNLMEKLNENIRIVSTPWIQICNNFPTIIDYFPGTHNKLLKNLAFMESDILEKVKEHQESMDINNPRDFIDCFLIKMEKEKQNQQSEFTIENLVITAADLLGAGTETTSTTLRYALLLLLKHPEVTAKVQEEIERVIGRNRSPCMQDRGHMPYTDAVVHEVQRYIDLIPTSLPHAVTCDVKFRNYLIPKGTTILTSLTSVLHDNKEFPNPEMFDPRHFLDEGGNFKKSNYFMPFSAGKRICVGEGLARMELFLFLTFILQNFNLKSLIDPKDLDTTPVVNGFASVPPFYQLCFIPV

[12] = test system: Mus musculus; test: Antidepressant activity in po dosed mouse assessed as reduction of immobility time after 60 mins by tail suspension test; type: functional, organism-based
Method in brief: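 Mouse tail suspension test, male mice (10–12 per group, blind). Single oral dose in 5% transcutol in saline, 60 min pretreatment. Immobility recorded automatically for 5 min. Compared with vehicle group. Desipramine 100 mg/kg PO used as reference. One-way ANOVA with Dunnett's post test, p < 0.05.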

Chain of Cytochrome P450 3A4 (P08684 whole entry, canonical isoform): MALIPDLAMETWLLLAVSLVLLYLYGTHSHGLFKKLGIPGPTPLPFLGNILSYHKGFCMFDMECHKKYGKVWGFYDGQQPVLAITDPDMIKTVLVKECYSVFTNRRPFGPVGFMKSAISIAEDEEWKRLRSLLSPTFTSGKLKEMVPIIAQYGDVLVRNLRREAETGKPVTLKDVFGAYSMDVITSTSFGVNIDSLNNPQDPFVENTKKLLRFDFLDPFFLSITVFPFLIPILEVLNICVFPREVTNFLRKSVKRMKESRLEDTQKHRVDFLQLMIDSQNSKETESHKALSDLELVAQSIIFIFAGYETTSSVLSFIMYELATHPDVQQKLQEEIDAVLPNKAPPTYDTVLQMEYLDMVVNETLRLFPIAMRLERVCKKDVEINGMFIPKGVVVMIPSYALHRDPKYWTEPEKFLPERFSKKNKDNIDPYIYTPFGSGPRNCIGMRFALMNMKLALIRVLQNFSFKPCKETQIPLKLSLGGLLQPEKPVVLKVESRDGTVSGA

## Clc1ccc([C@]23CCCC[C@H]2CNC3)cc1Cl
[1]
  IC50: 8390 nM
[2]
  half-life at 3 µM: > 300 min
[3]
  IC50: 457 nM
[4]
  IC50: > 25000 nM
[5]
  IC50: 6480 nM
[6]
  IC50: 7960 nM
[7]
  IC50: 2650 nM
[8]
  half-life at 3 µM: > 300 min
[9]
  IC50: 178 nM
[10]
  IC50: 97.7 nM
[11]
  IC50: > 25000 nM

## c1ccc2cc([C@@]34CCC[C@@H]3CNC4)ccc2c1
[1]
  IC50: 10700 nM
[2]
  half-life at 3 µM: 56 min
[3]
  IC50: 30.2 nM
[4]
  IC50: 14400 nM
[6]
  IC50: 710 nM
[7]
  IC50: 10800 nM
[8]
  half-life at 3 µM: 28 min
[9]
  IC50: 60.3 nM
[10]
  IC50: 120 nM
[11]
  IC50: 7190 nM

## CN1C[C@@H]2CCCC[C@]2(c2ccc(Cl)c(Cl)c2)C1
[1]
  IC50: 5280 nM
[2]
  half-life at 3 µM: 35 min
[3]
  IC50: 14.1 nM
[4]
  IC50: > 25000 nM
[5]
  IC50: 2320 nM
[6]
  IC50: 3000 nM
[7]
  IC50: 8000 nM
[8]
  half-life at 3 µM: 62 min
[9]
  IC50: 141 nM
[10]
  IC50: 107 nM
[11]
  IC50: > 25000 nM

## CN1C[C@@H]2CCCC[C@]2(c2ccc3ccccc3c2)C1
[2]
  half-life at 3 µM: 18 min
[3]
  IC50: 309 nM
[7]
  IC50: 560 nM
[8]
  half-life at 3 µM: 46 min
[9]
  IC50: 724 nM
[10]
  IC50: 6.92 nM

## CCN1C[C@H]2CCCC[C@@]2(c2ccc(Cl)c(Cl)c2)C1
[1]
  IC50: > 5000 nM
[2]
  half-life at 3 µM: 52 min
[3]
  IC50: 25.1 nM
[4]
  IC50: > 5000 nM
[5]
  IC50: 4730 nM
[6]
  IC50: > 25000 nM
[7]
  IC50: 250 nM
[8]
  half-life at 3 µM: 68 min
[9]
  IC50: 26.9 nM
[10]
  IC50: 45.7 nM
[11]
  IC50: 17900 nM

## Clc1ccc([C@@]23CCC[C@@H]2CNC3)cc1Cl
[12]
  Activity: Dose-dependent effect

## CN1C[C@@H]2CCC[C@]2(c2ccc3ccccc3c2)C1
[2]
  half-life at 3 µM: 18 min
[3]
  IC50: 182 nM
[7]
  IC50: 2610 nM
[8]
  half-life at 3 µM: 36 min
[9]
  IC50: 209 nM
[10]
  IC50: 2.29 nM

— ChEMBL document CHEMBL1811752, “Synthesis and pharmacological characterization of bicyclic triple reuptake inhibitor 3-aryl octahydrocyclopenta[c]pyrrole analogues” (J Med Chem, 2011)
